Source: ChEMBL document CHEMBL4823316, “Synthesis and evaluation of squaramide and thiosquaramide inhibitors of the DNA repair enzyme SNM1A” (Bioorg Med Chem, 2021)
Calls of active or inactive are those of the source. The rule behind the calls is not given here.

Legend:
[1] = molecular target: T1, DNA cross-link repair 1A protein (Homo sapiens) (UniProt Q6PJP8); test: Inhibition of SNM1A (unknown origin) assessed as reduction in oligonucleotide digestion at 1 mM using 21mer fluorescent oligonucleotide as substrate preincubated for 5 mins followed by substrate addition and measured after 1 hr by PAGE analysis; conditions: time 65.0 min
T1 sequence (whole entry): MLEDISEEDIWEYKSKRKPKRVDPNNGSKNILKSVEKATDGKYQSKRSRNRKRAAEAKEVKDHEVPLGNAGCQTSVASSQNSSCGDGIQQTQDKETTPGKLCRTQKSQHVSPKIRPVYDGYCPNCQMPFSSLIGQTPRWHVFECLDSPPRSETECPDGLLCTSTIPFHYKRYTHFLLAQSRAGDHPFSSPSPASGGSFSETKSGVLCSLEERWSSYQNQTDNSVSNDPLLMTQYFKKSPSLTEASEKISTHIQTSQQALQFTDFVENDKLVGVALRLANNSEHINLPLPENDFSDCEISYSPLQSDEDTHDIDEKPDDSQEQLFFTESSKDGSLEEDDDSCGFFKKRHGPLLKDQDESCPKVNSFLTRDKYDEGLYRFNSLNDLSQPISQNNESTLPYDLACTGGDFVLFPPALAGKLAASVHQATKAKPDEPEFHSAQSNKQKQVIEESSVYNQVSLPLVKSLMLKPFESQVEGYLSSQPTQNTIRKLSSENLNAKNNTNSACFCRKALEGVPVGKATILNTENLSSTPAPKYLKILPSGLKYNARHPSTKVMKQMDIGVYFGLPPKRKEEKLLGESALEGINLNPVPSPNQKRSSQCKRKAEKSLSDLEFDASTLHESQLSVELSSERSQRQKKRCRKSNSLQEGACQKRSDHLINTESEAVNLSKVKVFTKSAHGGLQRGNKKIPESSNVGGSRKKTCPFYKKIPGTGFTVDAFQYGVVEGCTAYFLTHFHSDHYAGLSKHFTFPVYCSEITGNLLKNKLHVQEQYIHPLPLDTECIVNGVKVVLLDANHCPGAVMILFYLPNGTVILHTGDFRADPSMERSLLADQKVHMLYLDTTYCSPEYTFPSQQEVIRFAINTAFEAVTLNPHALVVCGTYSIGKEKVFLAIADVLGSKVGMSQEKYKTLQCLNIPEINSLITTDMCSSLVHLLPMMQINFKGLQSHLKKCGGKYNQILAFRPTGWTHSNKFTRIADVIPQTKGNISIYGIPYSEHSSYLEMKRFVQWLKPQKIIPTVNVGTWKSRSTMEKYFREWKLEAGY

[2] = Metal chelating activity assessed as Zn2+-compound complex formation by measuring equilibrium constant measured at 2:1 compound to metal ion ratio by UV-Vis titration based analysis
How it was run: (§1)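 Compounds in MeCN titrated with Zn(ClO₄)₂ and followed by UV–Vis. Binding constants for 1:1, 1:2 and 2:1 ligand–metal species were derived by global non-linear regression, comparing two- and three-species models. Described as qualitative.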

[3] = Metal chelating activity assessed as Zn2+-compound complex formation by measuring equilibrium constant measured at 1:1 compound to metal ion ratio by UV-Vis titration based analysis; how it was run: as §1
[4] = molecular target: T2, DNA cross-link repair 1A protein (Homo sapiens, UniProt Q6PJP8); test: Inhibition of SNM1A (unknown origin) by real time fluorescence assay
T2 sequence (Q6PJP8 whole entry): T1 sequence (whole entry)
How it was run: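 Real-time fluorescence assay of SNM1A exonuclease activity used to derive IC₅₀ from a concentration series. Unmodified thymidine run as control. Error bars from 6 independent repeats.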

[5] = molecular target: T1, DNA cross-link repair 1A protein (Homo sapiens); test: Inhibition of SNM1A (unknown origin) assessed as reduction in oligonucleotide digestion at 333 uM using 21mer fluorescent oligonucleotide as substrate preincubated for 5 mins followed by substrate addition and measured after 1 hr by PAGE analysis; conditions: time 65.0 min
[6] = Metal chelating activity assessed as Zn2+-compound complex formation by measuring equilibrium constant measured at 1:2 compound to metal ion ratio by UV-Vis titration based analysis; how it was run: as §1

Row | SMILES | inhibition [1] | other results
1 | CN(O)c1c(N[C@H]2[C@@H](O)[C@H](n3ccc(=O)[nH]c3=O)O[C@@H]2CO)c(=O)c1=O | Active | 
2 | CCN(CC)c1c(N[C@H]2C[C@H](n3cc(C)c(=O)[nH]c3=O)O[C@@H]2CO)c(=S)c1=S | Active | 
3 | Cc1cn([C@H]2C[C@H](O)[C@@H](CNc3c(NCCO)c(=O)c3=O)O2)c(=O)[nH]c1=O | inactive | 
4 | Cc1cn([C@H]2C[C@H](O)[C@@H](CNc3c(Nc4ccccc4O)c(=O)c3=O)O2)c(=O)[nH]c1=O | inactive | 
5 | Cc1cn([C@H]2C[C@H](O)[C@@H](CNc3c(O)c(=O)c3=O)O2)c(=O)[nH]c1=O | inactive | 
6 | Cc1cn([C@H]2C[C@H](O)[C@H](CNc3c(N[C@H]4C[C@H](n5cc(C)c(=O)[nH]c5=O)O[C@@H]4CO)c(=S)c3=S)O2)c(=O)[nH]c1=O | Active | 
7 | Cc1cn([C@H]2C[C@H](Nc3c(O)c(=O)c3=O)[C@@H](CO)O2)c(=O)[nH]c1=O |  | Kb [2]: 3.2 10^6/M; Kb [3]: 4 10^4/M
8 | CCOc1c(NC[C@H]2O[C@@H](n3cc(C)c(=O)[nH]c3=O)C[C@@H]2O)c(=O)c1=O | inactive | 
9 | Cc1cn([C@H]2C[C@H](O)[C@@H](CO)O2)c(=O)[nH]c1=O [DOXRIBTIMINE] | inactive | IC50 [4]: Not Active
10 | Cc1cn([C@H]2C[C@H](Nc3c(N(C)O)c(=O)c3=O)[C@@H](CO)O2)c(=O)[nH]c1=O | Active | inhibition [5]: Active; Kb [3]: 3 10^4/M; Kb [6]: 6.6 10^1/M
11 | CCN(CC)c1c(NC[C@H]2O[C@@H](n3cc(C)c(=O)[nH]c3=O)C[C@@H]2O)c(=S)c1=S |  | Kb [2]: 1.2 10^6/M; Kb [3]: 6.8 10^5/M; Kb [6]: 1.7 10^2/M
12 | CCN(CC)c1c(NC[C@H]2O[C@@H](n3cc(C)c(=O)[nH]c3=O)C[C@@H]2O)c(=O)c1=O | inactive | 
